Assays:
[1] = system: MT4; test: Cytotoxicity against mock-infected human MT4 cells assessed as reduction in cell viability measured after 5 days by MTT assay; type: functional; settings: MT4, 120 h, time 5 day
Summary of the method: (§1)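 MT-4 cells (exponentially growing, resuspended at 6 × 10⁵ cells/mL) were seeded onto serial five-fold compound dilutions and infected with 100–300 CCID₅₀ virus stock, or given medium only (mock). Viability was read by MTT at 540 and 690 nm five days after infection, using the median OD of three wells. EC₅₀ is 50% protection from viral cytopathicity. CC₅₀ is 50% loss of viability in mock-infected cells.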

[2] = molecular target: Human immunodeficiency virus type 1 reverse transcriptase (Human immunodeficiency virus 1, UniProt Q72547); test: Inhibition of wild type HIV1 Reverse transcriptase RNase H expressed in Escherichia coli using 5'-UUUUUUUUUAGGAUACAUAUGGUUAAAGU-3' oligonucleotide as substrate and DNA21P as primer in presence of [gamma32P]-ATP by PAGE analysis
Summary of the method: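 Wild-type HIV-1 BH10 RT was expressed in E. coli and purified. RNase H activity was measured on a 31-nt RNA, 5′-³²P-labelled, annealed to a 21-nt DNA (31T/21P). Cleaved substrate was quantified without inhibitor (5% DMSO) and with compound over 0.2–100 µM. IC₅₀ values were taken from dose-response curves.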

[3] = system: Human immunodeficiency virus 1; test: Antiviral activity against wild type HIV1 3B infected in human MT4 cells assessed as protection against virus-induced cytopathic effect incubated for 5 days by MTT assay; type: functional, organism-based; settings: Human immunodeficiency virus 1, 3B, MT4, 120 h; summary of the method: as §1
[4] = molecular target: Human immunodeficiency virus type 1 reverse transcriptase (Human immunodeficiency virus 1) (UniProt Q72547); test: Inhibition of wild type HIV1 Reverse transcriptase RNase H expressed in Escherichia coli at 100 uM using 5'-UUUUUUUUUAGGAUACAUAUGGUUAAAGU-3' oligonucleotide as substrate and DNA21P as primer in presence of [gamma32P]-ATP by PAGE analysis relative to control
[5] = molecular target: Human immunodeficiency virus type 1 reverse transcriptase (Human immunodeficiency virus 1) (UniProt Q72547); test: Inhibition of wild type HIV1 Reverse transcriptase RNase H expressed in Escherichia coli at 50 uM using 5'-UUUUUUUUUAGGAUACAUAUGGUUAAAGU-3' oligonucleotide as substrate and DNA21P as primer in presence of [gamma32P]-ATP by PAGE analysis relative to control
[6] = system: Human immunodeficiency virus 2; test: Antiviral activity against HIV2 ROD infected in human MT4 cells assessed as protection against virus-induced cytopathic effect incubated for 5 days by MTT assay; settings: Human immunodeficiency virus 2, ISOLATE ROD, MT4, 120 h
[7] = system: Human immunodeficiency virus 1; test: Antiviral activity against HIV1 RES056 infected in human MT4 cells assessed as protection against virus-induced cytopathic effect incubated for 5 days by MTT assay; type: functional, organism-based; settings: Human immunodeficiency virus 1, RES056, MT4, 120 h; summary of the method: as §1

| IC50 [2] [µM] | inhibition [4] [%] | inhibition [5] [%] | Structure (SMILES) | CC50 [1] [µM] | EC50 [3] [µM] | EC50 [6] [µM] | EC50 [7] [µM] |
| --- | --- | --- | --- | --- | --- | --- | --- |
| > 50 | 72.5 | < 10 | O=C(NC1CCN(Cc2cccc(Cl)c2)CC1)c1cc2cc([N+](=O)[O-])c(O)c(O)c2oc1=O | 143 | > 143 | > 143 |  |
|  |  |  | Cc1c(O)c([N+](=O)[O-])cc2cc(C(=O)Nc3ccc(F)cc3)c(=O)oc12 | 6.5 | > 6.5 | > 6.5 |  |
|  |  |  | COC(=O)c1cc(NC(=O)c2cc3cc([N+](=O)[O-])c(O)c(C)c3oc2=O)ccc1O | 182 | > 182 | > 182 |  |
|  |  |  | O=C(NC1CCN(Cc2ccc([N+](=O)[O-])cc2)CC1)c1cc2cc([N+](=O)[O-])c(O)c(O)c2oc1=O | > 217 | > 101 | > 101 |  |
|  |  |  | Cc1c(O)c([N+](=O)[O-])cc2cc(C(=O)Nc3ccccc3F)c(=O)oc12 | 10.7 | > 10.7 | > 10.7 |  |
| > 50 | 68.6 | < 10 | O=C(NCc1ccc(F)cc1Cl)c1cc2cc([N+](=O)[O-])c(O)c(O)c2oc1=O | 266 | 46.1 | > 266 |  |
|  |  |  | Cc1c(O)c([N+](=O)[O-])cc2cc(C(=O)NC3CCN(C(=O)N(C)C)CC3)c(=O)oc12 | 19.9 | > 19.9 | > 19.9 |  |
|  |  |  | O=C(NCc1ccccc1F)c1cc2cc([N+](=O)[O-])c(O)c(O)c2oc1=O | 259 | > 259 | > 259 |  |
| > 100 | 23.8 |  | Cc1c(O)c([N+](=O)[O-])cc2cc(C(=O)NC3CCN(Cc4ccc(Cl)cc4)CC3)c(=O)oc12 | > 264 | 167 | 148 |  |
| > 50 | 78 | 12 | O=C(Nc1ccc(F)cc1F)c1cc2cc([N+](=O)[O-])c(O)c(O)c2oc1=O | > 330 | 237 | > 330 |  |
| > 100 | 48 |  | O=C(NCc1ccc(F)cc1)c1cc2cc([N+](=O)[O-])c(O)c(O)c2oc1=O | 272 | > 272 | > 272 |  |
| > 100 | 38.7 |  | Cc1c(O)c([N+](=O)[O-])cc2cc(C(=O)NCc3ccccc3F)c(=O)oc12 | 45 | > 45 | > 45 |  |
|  |  |  | Cc1c(O)c([N+](=O)[O-])cc2cc(C(=O)NCc3cccc(F)c3)c(=O)oc12 | 47.5 | > 47.5 | > 47.5 |  |
| 45.2 |  |  | Cc1c(O)c([N+](=O)[O-])cc2cc(C(=O)NC3CCN(Cc4cccc(F)c4)CC3)c(=O)oc12 | 50.5 | > 50.5 | > 50.5 |  |
| 20.8 |  |  | O=C(O)c1cc(NC(=O)c2cc3cc([N+](=O)[O-])c(O)c(O)c3oc2=O)ccc1O | > 310 | 101 | 116 | 107 |
|  |  |  | Cc1c(O)c([N+](=O)[O-])cc2cc(C(=O)NC3CCN(Cc4ccccc4)CC3)c(=O)oc12 | 7.8 | > 7.8 | > 7.8 |  |
| 45.1 |  |  | CCCN(C(=O)c1cc2cc([N+](=O)[O-])c(O)c(O)c2oc1=O)[C@@H]1CCc2nc(N)sc2C1 | > 271 | 28.5 | 144 | 19.6 |
|  |  |  | Cc1c(O)c([N+](=O)[O-])cc2cc(C(=O)NC3CCN(Cc4ccc(Br)cc4)CC3)c(=O)oc12 | 72.3 | > 72.3 | > 72.3 |  |
| > 50 | 57.7 |  | O=C(NC1CCN(Cc2cccc(F)c2)CC1)c1cc2cc([N+](=O)[O-])c(O)c(O)c2oc1=O | > 220 | 210 | > 220 |  |
| > 100 | 28.6 |  | Cc1c(O)c([N+](=O)[O-])cc2cc(C(=O)Nc3cccc(F)c3)c(=O)oc12 | 12.5 | > 12.5 | > 12.5 |  |

| IC50 [2] [µM] | inhibition [4] [%] | inhibition [5] [%] | Structure (SMILES) | CC50 [1] [µM] | EC50 [3] [µM] | EC50 [6] [µM] | EC50 [7] [µM] |
| --- | --- | --- | --- | --- | --- | --- | --- |
| > 50 | 72.1 | < 10 | Cc1cccc(CN2CCC(NC(=O)c3cc4cc([N+](=O)[O-])c(O)c(C)c4oc3=O)CC2)c1 | 3.88 | > 3.88 | > 3.88 |  |
| 9.9 |  |  | Cc1c(O)c([N+](=O)[O-])cc2cc(C(=O)Nc3ccc(O)c(C(=O)O)c3)c(=O)oc12 | > 312 | 121 | 121 | 113 |
|  |  |  | Cc1c(O)c([N+](=O)[O-])cc2cc(C(=O)NC3CCN(Cc4cccc(Cl)c4)CC3)c(=O)oc12 | 9.37 | > 9.38 |  |  |
|  |  |  | Cc1ccc(CN2CCC(NC(=O)c3cc4cc([N+](=O)[O-])c(O)c(C)c4oc3=O)CC2)cc1 | > 276 | > 276 | > 276 |  |
| 8.4 |  | 31.8 | O=C(NC1CCN(Cc2ccc(Cl)cc2)CC1)c1cc2cc([N+](=O)[O-])c(O)c(O)c2oc1=O | 21.7 | > 21.7 | > 21.7 |  |
|  |  |  | O=C(NCc1cccc(F)c1)c1cc2cc([N+](=O)[O-])c(O)c(O)c2oc1=O | 228 | > 228 | > 228 |  |
|  |  |  | Cc1c(O)c([N+](=O)[O-])cc2cc(C(=O)NCc3ccc(F)cc3)c(=O)oc12 | 44 | > 44 | > 44 |  |
| > 250 |  |  | CCC1CCN(C2CCN(C(=O)c3cc4cc([N+](=O)[O-])c(O)c(O)c4oc3=O)CC2)CC1 | > 280 | 208 | > 280 | 213 |
| > 50 | 57.4 | 32.4 | O=C(NC1CCN(Cc2cccc(Br)c2)CC1)c1cc2cc([N+](=O)[O-])c(O)c(O)c2oc1=O | 153 | > 153 | > 153 |  |
| 68.5 |  |  | O=C(c1cc2cc([N+](=O)[O-])c(O)c(O)c2oc1=O)N1CCCN(S(=O)(=O)c2ccc3ccncc3c2)CC1 | > 231 | 82.7 | > 231 | 123 |
|  |  |  | Cc1c(O)c([N+](=O)[O-])cc2cc(C(=O)NC3CCN(C(=O)c4ccc([N+](=O)[O-])cc4)CC3)c(=O)oc12 | > 251 | > 251 | > 251 |  |
| > 50 | 72.5 | < 10 | O=C(Nc1ccc(F)cc1)c1cc2cc([N+](=O)[O-])c(O)c(O)c2oc1=O | 200 | > 200 | > 200 |  |
| > 50 | 87.2 | 37.1 | Cc1c(O)c([N+](=O)[O-])cc2cc(C(=O)NC3CCN(Cc4ccc(C(N)=O)cc4)CC3)c(=O)oc12 | > 260 | 138 | > 260 |  |
|  |  |  | Cc1c(O)c([N+](=O)[O-])cc2cc(C(=O)NC3CCN(Cc4ccc(F)cc4)CC3)c(=O)oc12 | 42.6 | > 42.6 | > 42.6 |  |
| > 100 | 47.4 |  | O=C(NC1CCN(Cc2ccc(Br)cc2)CC1)c1cc2cc([N+](=O)[O-])c(O)c(O)c2oc1=O | 112 | > 112 | > 112 |  |
|  |  |  | Cc1c(O)c([N+](=O)[O-])cc2cc(C(=O)NC3CCN(S(=O)(=O)N(C)C)CC3)c(=O)oc12 | 50.8 | > 50.8 | > 50.8 |  |
|  |  |  | N#Cc1ccc(CN2CCC(NC(=O)c3cc4cc([N+](=O)[O-])c(O)c(O)c4oc3=O)CC2)cc1 | > 269 | 160 | > 269 |  |
|  |  |  | Cc1c(O)c([N+](=O)[O-])cc2cc(C(=O)NCc3ccc(F)cc3Cl)c(=O)oc12 | 32.5 | > 32.5 | > 32.5 |  |
| > 50 | 62.9 | < 10 | Cc1c(O)c([N+](=O)[O-])cc2cc(C(=O)NC3CCN(Cc4cccc(Br)c4)CC3)c(=O)oc12 | 14.7 | > 14.7 | > 14.7 |  |
|  |  |  | Cc1c(O)c([N+](=O)[O-])cc2cc(C(=O)NC3CCN(Cc4ccc([N+](=O)[O-])cc4)CC3)c(=O)oc12 | > 264 | 234 | > 259 |  |

Reference: ChEMBL document CHEMBL4842356, “Discovery, optimization, and target identification of novel coumarin derivatives as HIV-1 reverse transcriptase-associated ribonuclease H inhibitors” (Eur J Med Chem, 2021)
